# Bioassay records from PubChem.
# The list is not random: actives were taken first. Their share in the collection is about 3.7%.
# KCNQ1 inh – blocks the human KCNQ1 potassium channel | P51787 | B-score at 10 µM | AID 2642 | CHO-K1 KCNQ1, FluxOR thallium flux fluorescence; stronger effect = higher value | actives 1.3% (n = 310,000);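 active = compounds whose thallium flux B-score, printed positive for inhibition, exceeds three library SD while starting fluorescence stays within three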;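 also: channel opened by potassium depolarization with thallium stimulus after 20 min compound exposure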
# KCNK3 inh – human KCNK3 channel inhibition, primary screen; B-score at 10 µM; actives 0.84% (n = 340,000); CHO-KCNK3 thallium flux, FluxOR fluorescence; stronger effect = lower value;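 active = B-score under library mean minus 4 SD, starting fluorescence ratio at most library mean plus 5 SD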;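 also: more negative B-score means stronger inhibition of thallium flux through KCNK3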
# hERG protect – shields human hERG channel from block by proarrhythmic agents | Q12809 | CHO-hERG, FluxOR thallium flux, dofetilide IC70 present | activation (rescue from dofetilide block), less the hit threshold, % at 10 µM | actives 0.51% (n = 310,000) | AID 1511;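 active = activation above the mean of controls blocked by dofetilide plus 5 SD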;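 also: thallium influx through hERG after potassium depolarization seen as dye fluorescence rise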
# Kir21 block – inhibitors of mouse Kir2.1 inward-rectifier potassium channel. P35561. B-score at 10 µM. actives 0.85% (n = 310,000). HEK293-Kir2.1, FluxOR thallium flux fluorescence; stronger effect = lower value;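 active = fluorescence ratio B-score at or below minus 3 SD of library scores, with starting-brightness B-score within 2 SD, cut at about -4.2 in these data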;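 also: channel flux triggered by added potassium and thallium sulfate stimulus; B-score of peak minus minimum fluorescence over baseline after thallium stimulus; more negative B-score means stronger Kir2.1 block with less thallium influx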
# KCNQ1 act – human KCNQ1 channel potentiation or activation; P51787; CHO-K1 KCNQ1, thallium flux FluxOR fluorescence; stronger effect = higher value; B-score at 10 µM; actives 0.35% (n = 310,000); AID 2648;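 active = fluorescence ratio B-score, a plate-corrected score, at least three library SD, with initial intensity B-score within 5 SD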
#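 Doses: Single concentration per compound, DMSO matched to controls | Test system: KCNQ1-transfected CHO-K1 cells | Timing: 90 min dye loading and 20 min compound exposure, both at room temperature | Measured by: Kinetic FluxOR thallium fluorescence, 10-s 1-Hz baseline, 110-s post-stimulus read | Medium: Assay buffer with matched DMSO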
# KCNK9 inh – blocks the human KCNK9 two-pore domain potassium channel | Q9NPC2 | HEK293 KCNK9, FluxOR thallium flux fluorescence; stronger effect = lower value | B-score at 10 µM | actives 1.2% (n = 310,000);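 active = ratio B-score over 3 SD below the library mean, with starting fluorescence within 5 SD of its mean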;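 also: negative B-score means less thallium flux so channel inhibition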
# KCNQ1 block val – human KCNQ1 channel inhibition, validation assay; shares compounds with KCNQ1 inh; KCNQ1 cell line, FluxOR thallium flux fluorescence; inhibition, % at 10 µM; actives 93% (n = 1,600);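 active = primary screen active, with duplicate mean exceeding buffer control mean plus 3 SD of buffer wells, cut at about 28% in these data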;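 also: 0% = buffer control ratio and 100% = XE991 inhibitor control ratio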
# CHO KCNQ1 ctr – KCNQ1 inhibitor counter-screen hit in parental CHO cells; AID 588366; parental CHO-K1, FluxOR thallium flux fluorescence ratio; stronger effect = lower value; zero means no signal rise above baseline; fluorescence ratio (Tl flux) at 10 µM; actives 21% (n = 1,600); shares compounds with KCNQ1 inh;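 active = mean of duplicate thallium-flux fluorescence ratios in parental host cells more than 5 SD below the buffer control mean, cut at about 0.38 in these data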;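 also: ratio is peak minus minimum fluorescence divided by baseline fluorescence; actives read low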
# KCNQ1 ephys val – human KCNQ1 inhibition validated by electrophysiology. shares compounds with KCNQ1 inh. KCNQ1-CHO cells, automated patch clamp current. calls only at 10 µM. actives 20% (n = 490). AID 624120;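 active = KCNQ1 current drop exceeding 3 SD of negative control wells, seen in both duplicate runs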;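 also: steady state current during a 2 s step from -80 to +40 mV; negative values mean current inhibition and positive values mean potentiation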
# KCNQ2 inh – selectivity of KCNQ1 inhibitors: inhibition of rat KCNQ2 channel; inhibition, % at 10 µM; KCNQ2 cells, FluxOR thallium flux fluorescence; actives 71% (n = 1,600); shares compounds with KCNQ1 inh;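 active = mean percent inhibition of the KCNQ2 thallium signal more than 5 SD above the buffer-only control wells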;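 also: KCNQ2 expressed in CHO cells; 0% = buffer control wells and 100% = XE-991 inhibitor control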
# Target sequence (O88943 whole entry, looked up): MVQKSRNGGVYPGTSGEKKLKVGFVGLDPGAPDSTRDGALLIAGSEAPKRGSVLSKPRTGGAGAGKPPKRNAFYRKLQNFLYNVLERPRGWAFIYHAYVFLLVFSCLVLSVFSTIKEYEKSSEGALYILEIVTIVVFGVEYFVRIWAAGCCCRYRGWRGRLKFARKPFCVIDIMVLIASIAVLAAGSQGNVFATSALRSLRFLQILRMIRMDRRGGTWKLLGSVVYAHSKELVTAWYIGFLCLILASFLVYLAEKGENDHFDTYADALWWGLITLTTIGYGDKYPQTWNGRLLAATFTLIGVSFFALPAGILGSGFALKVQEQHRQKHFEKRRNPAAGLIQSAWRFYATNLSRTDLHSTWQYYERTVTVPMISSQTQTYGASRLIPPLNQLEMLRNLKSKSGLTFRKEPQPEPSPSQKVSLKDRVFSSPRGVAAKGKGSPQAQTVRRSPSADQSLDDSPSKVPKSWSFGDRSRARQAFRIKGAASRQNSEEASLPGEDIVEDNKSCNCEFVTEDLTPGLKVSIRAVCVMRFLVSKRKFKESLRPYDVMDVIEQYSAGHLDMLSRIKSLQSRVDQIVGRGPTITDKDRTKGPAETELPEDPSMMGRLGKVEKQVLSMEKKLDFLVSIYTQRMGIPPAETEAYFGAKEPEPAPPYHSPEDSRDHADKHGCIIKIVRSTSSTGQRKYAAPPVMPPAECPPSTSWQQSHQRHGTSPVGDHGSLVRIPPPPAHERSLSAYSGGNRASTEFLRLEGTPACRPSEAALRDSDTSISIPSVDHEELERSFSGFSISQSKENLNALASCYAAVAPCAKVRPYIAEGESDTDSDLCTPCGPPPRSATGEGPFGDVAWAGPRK
# KCNQ1-KCNE1 inh – selectivity of KCNQ1 inhibitors: inhibition of human KCNQ1/KCNE1 channel | shares compounds with KCNQ1 inh | KCNQ1/KCNE1 cells, FluxOR thallium flux fluorescence | inhibition, % at 10 µM | actives 77% (n = 1,600) | AID 652147;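 active = mean percent inhibition of duplicate wells above the buffer-only control mean plus 3 SD of those controls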;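 also: 0% = buffer only wells and 100% = XE-991 inhibitor control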
# Starred values were filed as active, the others as inactive; i = inactive; . = no result given; + = active, no number.
SMILES,KCNQ1 inh,KCNK3 inh,hERG protect,Kir21 block,KCNQ1 act,KCNK9 inh,KCNQ1 block val,CHO KCNQ1 ctr,KCNQ2 inh,KCNQ1-KCNE1 inh,others
COc1ccc(-c2oc3cccnc3c2C#CCO)cc1,i,i,-6.1,-0.17,i,i,.,.,.,.,
CCN(Cc1ccccc1)C(=O)COc1ccccc1,i,i,-10.8,0.55,i,i,.,.,.,.,
CCOC(=O)c1c(NC(=O)c2ccccc2C)sc2c1CC(C)(C)OC2,7*,i,-9.8,0.27,i,i,86.0*,0.442,91.7%*,150.5%*,
CC(=O)c1ccc(OC(=O)CN2C(=O)c3ccccc3C2=O)cc1,i,i,-1.1,0.24,i,i,.,.,.,.,
CCCc1ccc2oc(C(=O)N3CCN(c4cnccn4)CC3)c(C)c2c1,i,i,-8.9,0,i,i,.,.,.,.,
COc1ccc(CC2(CO)CCN(CC3=Cc4cc(Cl)ccc4OC3)CC2)cc1,9*,i,-24.7,1,i,i,113.0*,0.495,102.3%*,i,KCNQ1 ephys val=i
COc1ccc(-c2cc(-c3nnc(COC(=O)c4ccc(O)cc4)o3)c3ccccc3n2)cc1OC,9*,i,-21.7,0.61,i,i,104.5*,0.426,98.3%*,+,KCNQ1 ephys val=i
N#Cc1nc(COc2ccccc2)oc1N1CCCCCC1,i,i,-14.9,0.06,i,i,.,.,.,.,
Cc1ccc(S(=O)(=O)NCc2ccncc2)c(C)c1C,7*,i,-19.8,-2.83,i,i,55.5*,0.511,i,i,
COc1ccc(NS(=O)(=O)c2ccc(-c3cnc(C4CC4)o3)cc2)cc1OC,8*,i,-14.3,-0.62,i,i,85.5*,0.47,83.0%*,i,
CCCC(CCC)c1nc2ccncc2[nH]1,i,i,-11.2,-0.62,i,i,.,.,.,.,
CC1C(=O)N2CCCc3cc(NC(=O)C(=O)NCCc4c[nH]c5ccccc45)cc1c32 (configuration not stated),10*,i,-21.9,0.43,i,i,26.5*,0.439,87.3%*,57.0%*,
FC(F)(F)c1nc(SCc2ccc(Cl)cc2Cl)n[nH]1,6*,i,-18.4,1.08,i,i,0.0,0.476,i,i,
Cc1cc(C)c(-c2cc(NC(=O)CSc3n[nH]c(N)n3)n(-c3ccccc3)n2)cc1C,7*,i,-14.8,0.52,i,i,78.5*,0.454,89.0%*,127.5%*,
O=C(c1cccc(NS(=O)(=O)c2ccc(F)c(F)c2)c1)N1CCN(C(c2ccccc2)c2ccccc2)CC1,11*,i,-14.7,-0.23,i,i,131.0*,0.405,109.3%*,155.0%*,KCNQ1 ephys val=i
CSCCC(NS(=O)(=O)c1ccc(C)cc1)C(=O)N1CC=C(c2ccccc2)CC1 (configuration not stated),i,i,-12.4,2.28,i,i,.,.,.,.,
CCC(=O)N1CCN(c2nc(CC)nc3sc4c(c23)CCCC4)CC1,i,i,1.7,0.12,i,i,.,.,.,.,
CCCCn1c(SCC(=O)NC2CC2)nc2ccccc2c1=O,i,i,-7.1,1.36,i,i,.,.,.,.,
COc1ccc(S(=O)(=O)NCCSCc2ccco2)cc1C,i,i,-6.5,-2.88,i,i,.,.,.,.,
CCN(CC)c1nc2ccccc2nc1C(C#N)C(=O)NCCc1ccccc1 (configuration not stated),i,i,-16.3,-0.59,i,i,.,.,.,.,
Cc1n[nH]c(C)c1CNCc1c(C(=O)N2CCCCCCC2)nc2ccc(Cl)cn12,i,i,-7.5,0.92,i,i,.,.,.,.,
Cc1cc2c(cc1C)N(Cc1ccc(Cl)cc1)C1=NCCCN12,7*,i,-15.5,-2.21,i,i,91.0*,0.406,105.0%*,98.0%*,KCNQ1 ephys val=+
Cc1ccc(NC(=S)Nc2cccc3ccccc23)cc1,i,i,-6.0,-1.08,i,i,.,.,.,.,
CC(C)c1ccc(C(C)NC(=O)C2CCCC2)cc1 (configuration not stated),i,i,-2.8,0.96,i,i,.,.,.,.,
COc1cc(/C=N/NC(=O)Nc2ccccc2)ccc1OC(C)=O,i,i,-6.6,0.76,i,i,.,.,.,.,
SMILES,KCNQ1 inh,KCNK3 inh,hERG protect,Kir21 block,KCNQ1 act,KCNK9 inh,KCNQ1 block val,CHO KCNQ1 ctr,KCNQ2 inh,KCNQ1-KCNE1 inh,others
COc1ccc(NC(=O)CSC2=C(C#N)C(c3ccco3)C(C(=O)Nc3nc4ccccc4s3)=C(C)N2)cc1 (configuration not stated),i,i,-7.0,1.25,i,i,.,.,.,.,
Clc1ccc(-c2csc(N3CCCCCC3)n2)cc1,8*,i,-2.2,-0.94,i,i,123.0*,0.506,80.7%*,139.5%*,KCNQ1 ephys val=i
CN1/C(=C\C(=O)Nc2ccc(Cl)cc2)C(C)(C)c2ccccc21,10*,i,-24.0,0,i,-7.15*,99.0*,0.487,116.0%*,47.5%*,KCNQ1 ephys val=i
O=C(CSc1nnc2n1CCCN2C(=S)Nc1ccc(Cl)cc1)c1ccccc1,9*,i,-20.1,-0.12,i,i,102.5*,0.525,i,70.0%*,KCNQ1 ephys val=i
Cc1c(C(=O)NCCC2=CCCCC2)sc2ncnc(N3CCCCC3C)c12 (configuration not stated),8*,i,-16.8,1.64,i,i,163.5*,0.327*,150.3%*,+,
O=C(Nc1cccc(Cl)c1N1CCCC1)c1cc2ccccc2o1,i,i,-13.1,0.77,i,i,.,.,.,.,
